In ChEMBL document CHEMBL1938298, “Synthesis and characterization of [¹²⁵I]2-iodo N-[(S)-{(S)-1-methylpiperidin-2-yl}(phenyl)methyl]3-trifluoromethyl-benzamide as novel imaging probe for glycine transporter 1” (Bioorg Med Chem, 2011):
The source made the active and inactive calls. No cut-off for these calls is given here.

How the values were obtained:
Kidney = assay: Drug uptake in ddY mouse kidney at 11.1 kBq, iv after 60 min by gamma counting; assay type: ADME, organism-based; conditions: in vivo, 1 h
Method in brief: (§1)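 Male ddY mice (6 weeks, 30–35 g) were given about 11.1 kBq of [125I]tracer in 0.1 mL i.v. via the tail vein. At each time point the animals were killed and organs dissected, weighed and gamma-counted. Uptake is expressed as % injected dose per gram of tissue, mean ± SD, n = 5–6.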

Lung [1] = assay: Drug uptake in ddY mouse lung at 11.1 kBq, iv after 0.5 min by gamma counting; assay type: ADME, organism-based; conditions: in vivo; method in brief: as §1
Lung [2] = assay: Drug uptake in ddY mouse lung at 11.1 kBq, iv after 180 min by gamma counting; assay type: ADME, organism-based; conditions: in vivo, 3 h; method in brief: as §1
Mus musculus [3] = assay: In vivo binding affinity to GlyT1 in ddY mouse brain thalamus at 33.3 kBq, iv after 30 mins in presence of N-Me-SSR504734 2 mg/kg, iv administered 15 mins prior to compound administration relative to control; assay type: functional
Mus musculus [4] = assay: In vivo binding affinity to GlyT1 in ddY mouse brain medullary region at 33.3 kBq, iv after 60 mins in presence of N-Me-SSR504734 2 mg/kg, iv administered 15 mins prior to compound administration relative to control; assay type: functional, Medulla of organ
Stomach = assay: Drug uptake in ddY mouse stomach at 11.1 kBq, iv after 30 min by gamma counting; assay type: ADME, organism-based; conditions: in vivo, 0.5 h; method in brief: as §1
Heart = assay: Drug uptake in ddY mouse heart at 11.1 kBq, iv after 180 min by gamma counting; assay type: ADME, organism-based; conditions: in vivo, 3 h
Method in brief: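 Male ddY mice (6 weeks, 30–35 g) received about 11.1 kBq [125I]tracer in 0.1 mL i.v. via tail vein. Killed at set times, organs dissected and weighed, radioactivity gamma counted. Reported as % injected dose/g tissue, mean ± SD, n = 5–6.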

[5] = molecular target: T1, Sodium- and chloride-dependent glycine transporter 1 (Rattus norvegicus, UniProt P28572); assay: Binding affinity to GlyT1 in rat cortical brain homogenate after 60 mins by gamma counting; assay type: tissue-based
T1 sequence (P28572 whole entry): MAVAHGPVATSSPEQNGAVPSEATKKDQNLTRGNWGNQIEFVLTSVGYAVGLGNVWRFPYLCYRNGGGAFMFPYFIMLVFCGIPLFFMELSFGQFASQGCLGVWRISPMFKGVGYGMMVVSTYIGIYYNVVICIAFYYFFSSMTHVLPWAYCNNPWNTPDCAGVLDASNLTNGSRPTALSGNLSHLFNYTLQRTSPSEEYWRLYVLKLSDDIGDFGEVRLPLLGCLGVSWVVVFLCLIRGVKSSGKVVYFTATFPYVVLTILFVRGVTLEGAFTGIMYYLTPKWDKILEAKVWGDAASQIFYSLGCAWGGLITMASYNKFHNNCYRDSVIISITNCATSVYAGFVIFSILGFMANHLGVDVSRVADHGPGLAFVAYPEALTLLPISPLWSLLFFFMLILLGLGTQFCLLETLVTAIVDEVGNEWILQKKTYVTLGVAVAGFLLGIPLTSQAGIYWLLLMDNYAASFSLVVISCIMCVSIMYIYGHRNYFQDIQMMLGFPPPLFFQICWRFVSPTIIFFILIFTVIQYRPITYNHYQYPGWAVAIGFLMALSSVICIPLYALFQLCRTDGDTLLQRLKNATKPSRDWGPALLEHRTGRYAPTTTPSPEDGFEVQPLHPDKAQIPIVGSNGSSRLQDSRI
Method in brief: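 Saturation binding on washed rat cortical membranes (25 µg protein) with [125I]tracer 0.1–20 nM in TB1 buffer (120 mM NaCl, 2 mM KCl, 1 mM CaCl2, 1 mM MgCl2, 10 mM HEPES, pH 7.5), 60 min at room temperature. Nonspecific binding defined with 10 µM unlabeled ligand. GF/B filtration with ice-cold buffer washes, gamma counting; Kd and Bmax from saturation analysis.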

[6] = molecular target: T2, Sodium- and chloride-dependent glycine transporter 1 (Rattus norvegicus) (UniProt P28572); assay: Binding affinity to GlyT1 in rat brain striatum at 0.03 to 0.04 nM preincubated for 20 mins in binding buffer before compound addition measured after 30 mins by autoradiography in presence of 10 mM GlyT1 substrate glycine relative to control; assay type: tissue-based; conditions: tested as the 125I-labelled form
T2 sequence (whole entry): T1 sequence (P28572 whole entry)

Mus musculus [7] = assay: In vivo binding affinity to GlyT1 in ddY mouse brain cerebellum at 33.3 kBq, iv after 60 mins in presence of SSR504734 2 mg/kg, iv administered 15 mins prior to compound administration relative to control; assay type: functional, organism-based; parameters: dose 2 mg/kg; conditions: tested as the 125I-labelled form
Method in brief: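 Blocking study in male ddY mice (6 weeks, 30–35 g). The blocker (2 mg/kg in 30% DMSO/saline) was injected i.v. 15 min before about 33.3 kBq [125I]tracer i.v.; mice were killed at 30 or 60 min. Brains were divided into cortex, corpus callosum, hippocampus, thalamus, midbrain, medulla and cerebellum, weighed and gamma-counted as % dose/g. Values are mean ± SD, n = 5–6, compared to control by Kruskal–Wallis with Dunn's post-test.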

Mus musculus [8] = assay: In vivo binding affinity to GlyT1 in ddY mouse brain hippocampus at 200 kBq, iv after 60 mins by autoradiography relative to control; assay type: functional, organism-based; conditions: tested as the 125I-labelled form
Method in brief: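 Ex vivo autoradiography in mice given 200 kBq [125I]tracer i.v. and killed at 60 min. Brains were removed, frozen on dry ice and cut into 20 µm sagittal cryosections, which were exposed to an imaging plate for 7 days. Regional signal was quantified as PSL/mm² (n = 5) and compared to control by Kruskal–Wallis with Dunn's post-test.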

[9] = molecular target: T2, Sodium- and chloride-dependent glycine transporter 1 (Rattus norvegicus); assay: Binding affinity to GlyT1 in rat brain cerebellum at 0.03 to 0.04 nM preincubated for 20 mins in binding buffer before compound addition measured after 30 mins by autoradiography in presence of 1 mM GlyT1 substrate glycine relative to control; assay type: tissue-based; conditions: tested as the 125I-labelled form
Method in brief: (§2)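 Rat brain sagittal sections (20 µm) preincubated 20 min at 25 °C in Tris-HCl buffer pH 7.5 (NaCl, KCl, MgCl2, CaCl2), then 30 min at 25 °C with [125I] tracer (100 kBq, 0.03–0.04 nM) plus competitor (10 µM; glycine 1 or 10 mM). Cold washes, imaging plate 3 days, ROI PSL minus background per mm². % control from ≥triplicate slices, three rats.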

[10] = molecular target: T2, Sodium- and chloride-dependent glycine transporter 1 (Rattus norvegicus); assay: Binding affinity to GlyT1 in rat brain cerebral cortex at 0.03 to 0.04 nM preincubated for 20 mins in binding buffer before compound addition measured after 30 mins by autoradiography relative to control; assay type: tissue-based; conditions: tested as the 125I-labelled form
Method in brief: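 Rat brain sagittal sections (20 µm), 20 min preincubation at 25 °C in Tris-HCl pH 7.5 binding buffer, then [125I] tracer (100 kBq, 0.03–0.04 nM) for 30 min at 25 °C. Nonspecific binding taken with 10 µM unlabeled ligand. Imaging-plate read-out as (PSL−BG)/mm². Mean ± SD, n = 4–5 from at least three rats; Mann–Whitney U-test.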

[11] = molecular target: T2, Sodium- and chloride-dependent glycine transporter 1 (Rattus norvegicus); assay: Binding affinity to GlyT1 in rat brain cerebral cortex at 0.03 to 0.04 nM preincubated for 20 mins in binding buffer before compound addition measured after 30 mins by autoradiography in presence of 0.01 mM GlyT2 inhibitor ORG25543 relative to control; assay type: tissue-based; conditions: tested as the 125I-labelled form; method in brief: as §2

Row | Drug uptake (Kidney) | Drug uptake (Lung [1]) | Drug uptake (Lung [2]) | Drug uptake (Stomach) | Drug uptake (Heart) | Kd [5] | Activity [6] | Activity [9] | Activity [10] | Activity [11] | SMILES | Activity (Mus musculus [3]) | Activity (Mus musculus [4]) | Activity (Mus musculus [7]) | Activity (Mus musculus [8])
1 | 8.27 % ID/g | 17.19 % ID/g | 9.34 % ID/g | 8.66 % ID/g | 1.79 % ID/g | 1.58 nM |  |  |  |  | CN1CCCC[C@H]1[C@@H](NC(=O)c1cccc(C(F)(F)F)c1[125I])c1ccccc1 | 56% | 47% |  | 
2 |  |  |  |  |  |  | 47.6% | 97.4% | inactive | 95.1% | CN1CCCC[C@H]1[C@@H](NC(=O)c1cccc(C(F)(F)F)c1I)c1ccccc1 |  |  | inactive | inactive
